Source: PubChem (several laboratories)
An excerpt weighted towards active compounds, which were near 1.2% of everything screened.
LANA-H2B inh: blocks KSHV LANA binding to histone H2A/H2B; Q9QR71; actives 0.6% (n = 320,000); AID 2629; cell-free LANA-H2A/H2B peptide, fluorescence polarization; inhibition, % (no concentration beside the values); in the data active = inhibition mostly above about 10%, no sharp cut-off; inactive = mostly below about 6.7%
procasp7 counter: counter-screen: procaspase-7 (human) activation. AID 463210. recombinant procaspase-7, Ac-DEVD-pNA absorbance 405 nm; D23A/D198A/D206A triple mutant, cannot self-cleave; scale: DMSO 0, 5 µM enzyme 100. P55210. actives 0.093% (n = 330,000). activation, % at 8.5 µM;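 active = percent activation above the screen-wide mean plus 3 SD, cut at about 25% in these data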
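System: Procaspase-7 triple mutant (PC-7 D3A); measure: % activation from two-timepoint absorbance difference, scaled to controls; times: 1 h compound preincubation, 2 h substrate cleavage, 25 °C; also added: Ac-DEVD-pNA substrate, 400 µM as added; measured by: Epi-absorbance of released pNA at 405 nm, two timepoints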
CR mimetic SO: caloric restriction mimetics inhibiting age-related superoxide in yeast. S. cerevisiae aged cells, superoxide DHE fluorescence; stronger effect = lower value. actives 0.18% (n = 330,000). superoxide response (% of plate mean), % at 10 µM. AID 2690;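 active = superoxide response under a set limit, about three screen SD below normal, cut at about 65% in these data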;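 also: yeast aged for seven days with compound at 30 °C before DHE staining; 100% = average MFI of all compound-treated wells on the plate with controls excluded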
ASAP1 inh: inhibitors of human ASAP1 ArfGAP activity; ASAP1-stimulated ARF1 GTP hydrolysis, GDP FP detection; inhibition, % at 16.5 µM; actives 0.19% (n = 360,000); AID 624377; in the data active = inhibition above about 25%;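 also: 0% = vehicle with enzyme and substrate and 100% = no enzyme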
Target sequence (Q9ULH1 325-724 limits assumed): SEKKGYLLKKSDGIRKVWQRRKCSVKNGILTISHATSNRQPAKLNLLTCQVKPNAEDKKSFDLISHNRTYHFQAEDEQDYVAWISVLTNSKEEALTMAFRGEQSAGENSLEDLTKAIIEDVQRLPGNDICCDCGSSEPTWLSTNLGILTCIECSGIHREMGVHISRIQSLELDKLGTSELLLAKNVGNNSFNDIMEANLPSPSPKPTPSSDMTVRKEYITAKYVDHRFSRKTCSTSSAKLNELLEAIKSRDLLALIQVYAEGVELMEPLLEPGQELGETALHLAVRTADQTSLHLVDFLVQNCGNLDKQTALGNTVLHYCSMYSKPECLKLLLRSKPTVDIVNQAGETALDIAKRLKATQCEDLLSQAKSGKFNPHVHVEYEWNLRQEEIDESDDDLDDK
ARFGAP1 inh: inhibitors of rat ARFGAP1. Q62848. Arfgap1-stimulated ARF1 GTP hydrolysis, GDP FP detection. inhibition, % at 16.5 µM. actives 0.26% (n = 360,000);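 active = inhibition above a per-plate limit, mean inhibition of low control wells plus 3 SD, cut at about 25% in these data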;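 also: 0% = DMSO wells with enzyme and 100% = wells lacking Arfgap1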
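material = rat Arfgap1 catalytic domain, aa 1-136 | also added = human ARF1(Δ1-17)-GTP substrate | compound dosing = one concentration, 16.5 µM, DMSO 1.26% | times = GTP hydrolysis reaction 2 h at 25 °C | measured by = FP, GDP Alexa 633 tracer displaced from anti-GDP antibody, 620/688 nm | evaluation = percent inhibition of Arfgap1-stimulated GTP hydrolysis | replication = single well per compound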
proCasp3 act: activates human procaspase-3 | actives 0.11% (n = 330,000) | AID 463141 | P42574 | recombinant procaspase-3 D3A, Ac-DEVD-pNA absorbance 405 nm | activation, % at 8.5 µM;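 active = activation above the mean of all tested compounds plus 3 SD, cut at about 21% in these data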;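 also: 0% = DMSO alone and 100% = DMSO wells spiked with extra 5 µM PC-3 D3A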
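Assay system – Procaspase-3 D3A mutant · Benchmarks – DMSO low control, extra-enzyme high control · Technique – 405 nm absorbance of p-nitroaniline, reads at 0 and 120 min · Doses – 8.5 µM nominal · Measure – % activation between DMSO and enzyme-spiked controls · Also added – Ac-DEVD-pNA chromogenic peptide substrate · Schedule – 1 h compound preincubation, 2 h substrate hydrolysis at 25 °C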
ASAP1 GAP conf: ASAP1 inhibition confirmed; shares compounds with ASAP1 inh; ASAP1-stimulated Arf1 GTPase, GDP fluorescence polarization; inhibition, % at 16.5 µM; actives 37% (n = 620); AID 624431;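 active = mean inhibition over triplicates exceeds the hit threshold derived for the earlier primary screening run, cut at about 25% in these data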
Starred values were filed as active, the others as inactive; . = no result shown.

SMILES	LANA-H2B inh	procasp7 counter	CR mimetic SO	ASAP1 inh	ARFGAP1 inh	proCasp3 act	ASAP1 GAP conf
Cc1ccc(NC(=O)C(OC(=O)c2ccc(O)cc2)c2ccccc2)cc1Cl (stereo not drawn)	1	5	96	28*	10	3	-1
CCOc1cc(C)c(Cl)cc1S(=O)(=O)N1CCCC1	-2	2	107	9	-14	5	.
O=C(N/N=C/c1ccc(F)cc1)c1c(O)c2ccccc2[nH]c1=O	3	-1	108	-3	3	2	.
CCCc1cc(=O)oc2c(C)c(OCC(=O)NC3CC(C)(C)NC(C)(C)C3)ccc12	0	8	93	27*	-10	-4	4
CCOC(=O)c1sc2nc(C)nc(NCc3ccccc3)c2c1C	1	-4	98	3	-5	3	.
COc1cccc(-n2nnc3c(=O)n(Cc4ccc(Br)cc4)cnc32)c1	4	6	118	28*	-4	6	35*
Cc1cc(N2CCN(CC(C)(C)O)C[C@H]2C)ccc1N1CCN(Cc2ccccc2)[C@@H](C)C1	.	.	.	6	11	.	.
CC1(C)C=C2C(=NN(c3ccccc3)C(N)=C2C#N)CO1	-3	-6	135	26*	9	-5	8
COc1cc(C2c3cc4c(cc3CC3COC(=O)N32)OCO4)cc(OC)c1OC (stereo not drawn)	.	.	.	-8	23	.	.
COc1cc(/C=C(\C#N)c2nc(-c3cc4ccccc4oc3=O)cs2)ccc1O	-2	-5	95	20	9	1	.
CCOC(=O)c1ccc(Oc2cn[nH]c2-c2ccc(O)cc2O)cc1	-1	5	131	27*	10	7	20
CCn1c(NC(=O)c2ccc(C)cc2)c2ccccc2nc1=O	0	1	87	-3	-6	6	.
CN(CC(=O)Nc1cccc(F)c1)C(=O)CCNC(=O)c1ccco1	2	0	100	-10	0	2	.
Cc1ccc(NC(=O)c2ccc(NCC3CCCO3)c([N+](=O)[O-])c2)cc1Cl (stereo not drawn)	-4	-6	109	34*	14	0	95*
CC1CC(=O)Nc2ccccc2N1S(=O)(=O)c1cccc(Cl)c1 (stereo not drawn)	-4	-4	116	-4	0	-2	.
COCCNC(=O)c1cccc(OC2CCN(Cc3ccc(F)c(OC)c3)CC2)c1	-3	4	102	-8	-12	6	.
O=C(Nc1ccc(Cl)cc1)NC1CCCCC1Cc1ccco1 (stereo not drawn)	-5	-6	104	-6	10	-1	.
CC1=[N+](C)c2c(ccc3cccnc23)C1(C)C	.	.	.	51*	70*	.	32*
O=c1[nH]c(-c2ccccc2)cn1C1CCN(Cc2ccc(-c3nc4ccc(Br)cc4nc3-c3ccccc3)cc2)CC1	.	.	.	1	-1	.	.
Cc1ccc(-c2cc(C(=O)N/N=C/c3c(C)nn(-c4ccccc4)c3C)[nH]n2)cc1	.	.	.	26*	15	.	7
COc1ccc(OC)c(S(=O)(=O)N2CCC(C(=O)N3CCc4ccccc4C3)CC2)c1	-2	-1	106	1	-9	-3	.
O=C(Nc1ccc2c(c1)OCCO2)C(c1ccncc1)n1c(=O)c(-c2cc3ccccc3[nH]2)nc2ccccc21 (stereo not drawn)	.	.	.	33*	8	.	16
O=C(Nc1ccn(CCCN(CCCn2ccc(NC(=O)OCc3ccccc3)nc2=O)CCc2cc3ccccc3[nH]2)c(=O)n1)OCc1ccccc1	.	.	.	30*	19	.	16
CC1CCCC(C)N1CCCNC(=O)c1ccc2nc(N3CCCCC3)sc2c1 (stereo not drawn)	1	-7	103	5	4	4	.
CC(=O)c1cccc(NC(=O)CSc2ccc(-c3ccc4c(c3)OCO4)nn2)c1	-5	-9	117	25*	-3	-3	54*
Nc1c(C(=O)NCc2ccc3c(c2)OCO3)c2nc3ccccc3nc2n1CCCN1CCOCC1	-2	-17	99	34*	17	1	10
